Legend:
Adenosine receptor A2b [1] = target: T1, Adenosine receptor A2b (Homo sapiens, UniProt P29275); assay: Displacement of [3H]PSB-603 from human adenosine receptor A2B expressed in CHO cell membranes incubated for 75 mins by radioligand competition assay; design: species or system Cell membrane
T1 sequence (P29275 whole entry): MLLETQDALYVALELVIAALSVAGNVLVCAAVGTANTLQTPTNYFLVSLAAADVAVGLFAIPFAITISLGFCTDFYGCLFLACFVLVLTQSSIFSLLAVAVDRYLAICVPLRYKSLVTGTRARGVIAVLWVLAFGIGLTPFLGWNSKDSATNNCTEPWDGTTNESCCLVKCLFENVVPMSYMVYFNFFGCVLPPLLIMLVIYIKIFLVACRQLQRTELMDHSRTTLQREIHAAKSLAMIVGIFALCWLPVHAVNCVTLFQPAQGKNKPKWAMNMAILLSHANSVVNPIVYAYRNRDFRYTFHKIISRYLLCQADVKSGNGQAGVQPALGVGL

Adenosine receptor A3 [2] = target: T2, Adenosine receptor A3 (Homo sapiens, UniProt P0DMS8); assay: Displacement of [3H]PSB-11 from human adenosine receptor A3 expressed in CHO cell membranes incubated for 60 mins by radioligand competition assay; design: species or system Cell membrane
T2 sequence (P0DMS8 whole entry): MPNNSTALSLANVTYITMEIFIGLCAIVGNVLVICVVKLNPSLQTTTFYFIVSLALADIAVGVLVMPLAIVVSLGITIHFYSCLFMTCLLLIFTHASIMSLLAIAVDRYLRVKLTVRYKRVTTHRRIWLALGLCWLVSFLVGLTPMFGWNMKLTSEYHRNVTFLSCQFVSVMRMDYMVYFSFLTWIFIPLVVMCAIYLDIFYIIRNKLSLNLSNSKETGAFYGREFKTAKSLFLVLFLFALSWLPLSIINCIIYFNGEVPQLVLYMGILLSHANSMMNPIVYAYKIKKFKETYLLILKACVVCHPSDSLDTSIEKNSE

Adenosine receptor A1 [3] = target: T3, Adenosine receptor A1 (Homo sapiens, UniProt P30542); assay: Displacement of [3H]CCPA from human adenosine receptor A1 expressed in CHO cell membranes incubated for 90 mins by radioligand competition assay; design: species or system Cell membrane
T3 sequence (P30542 whole entry): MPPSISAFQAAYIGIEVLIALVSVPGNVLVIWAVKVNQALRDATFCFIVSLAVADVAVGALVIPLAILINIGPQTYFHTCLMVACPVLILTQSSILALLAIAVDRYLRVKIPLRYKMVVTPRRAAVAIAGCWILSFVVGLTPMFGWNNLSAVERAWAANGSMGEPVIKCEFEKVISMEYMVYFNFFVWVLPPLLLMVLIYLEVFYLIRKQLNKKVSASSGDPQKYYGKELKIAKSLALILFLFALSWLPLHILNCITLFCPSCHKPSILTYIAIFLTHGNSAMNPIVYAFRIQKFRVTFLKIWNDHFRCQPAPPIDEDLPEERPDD

Adenosine receptor A2a [4] = target: Adenosine receptor A2a (Homo sapiens, UniProt P29274); assay: Displacement of [3H]MSX2 from human adenosine receptor A2A expressed in HEK293 cell membranes incubated for 30 mins by radioligand competition assay; design: species or system Cell membrane
Adenosine receptor A1 [5] = target: T4, Adenosine receptor A1 (Rattus norvegicus, UniProt P25099); assay: Displacement of [3H]CCPA from adenosine receptor A1 in rat brain cortex membranes incubated for 90 mins by radioligand competition assay; type: cell membranes, Cell membrane
T4 sequence (P25099 whole entry): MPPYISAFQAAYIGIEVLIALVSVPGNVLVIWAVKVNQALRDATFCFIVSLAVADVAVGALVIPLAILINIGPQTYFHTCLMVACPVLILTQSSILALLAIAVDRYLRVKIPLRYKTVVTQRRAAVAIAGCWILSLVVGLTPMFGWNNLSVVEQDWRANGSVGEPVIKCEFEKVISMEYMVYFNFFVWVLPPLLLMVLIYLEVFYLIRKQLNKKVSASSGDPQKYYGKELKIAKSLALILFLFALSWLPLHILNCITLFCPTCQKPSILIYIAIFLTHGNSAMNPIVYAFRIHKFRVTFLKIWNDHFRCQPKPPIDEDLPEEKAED

Adenosine receptor A1 [6] = target: T4, Adenosine receptor A1; assay: Displacement of [3H]DPCPX from rat brain cortical membrane A1AR in presence of 100 uM of GTP by scintillation counting analysis; type: cell membranes, Cortex, Cell membrane
Adenosine receptor A1 [7] = target: T4, Adenosine receptor A1; assay: Displacement of [3H]CCPA from rat adenosine receptor A1 by radioligand competition assay
How it was run: (§1)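 A1 competition binding with [3H]CCPA, 0.5 nM. Membranes: CHO cells expressing human A1, or rat brain cortex. Membranes preincubated 20 min with adenosine deaminase (2 U/mL per mg protein). Incubation 90 min at rt in 50 mM Tris-HCl pH 7.4 with 2.5% final DMSO. Nonspecific binding defined by 10 µM 2-chloroadenosine. GF/B filtration, scintillation counting.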

Adenosine receptor A1 [8] = target: T4, Adenosine receptor A1; assay: Displacement of [3H]DPCPX from rat adenosine receptor A1 by radioligand competition assay
How it was run: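 Rat brain cortical membranes, [3H]DPCPX 0.4 nM. Nonspecific binding defined by 10 μM DPCPX. Curves run with and without 100 μM GTP. Incubation 90 min at rt in 50 mM Tris-HCl pH 7.4, after 20 min adenosine deaminase preincubation. Filtration, then scintillation counting. GTP shift is the IC50 with GTP divided by the IC50 without GTP.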

Adenosine receptor A1 [9] = target: T4, Adenosine receptor A1; assay: Displacement of [3H]DPCPX from rat brain cortical membrane A1AR in absence of GTP by scintillation counting analysis; type: cell membranes, Cortex, Cell membrane
Adenosine receptor A2a [10] = target: Adenosine receptor A2a (Rattus norvegicus, UniProt P30543); assay: Displacement of [3H]MSX2 from adenosine receptor A2A in rat brain striatum membranes incubated for 30 mins by radioligand competition assay; type: cell membranes, Cell membrane
[11] = target: T5, Adenosine receptor A2b (Homo sapiens) (UniProt P29275); assay: Displacement of [3H]PSB-603 from human adenosine receptor A2B expressed in CHO cell membranes at 0.1 uM incubated for 75 mins by radioligand competition assay relative to control; conditions: Cell membrane
T5 sequence (whole entry): T1 sequence (P29275 whole entry)
How it was run: (§2)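 CHO membranes expressing human or rat A2B, [3H]PSB-603 0.3 nM. Nonspecific binding defined by 10 µM DPCPX. Preincubated 20 min with adenosine deaminase, then 75 min at rt in Tris-HCl pH 7.4 with 2.5% DMSO. Filters washed with ice-cold 50 mM Tris-HCl containing 0.1% BSA; scintillation counting.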

[12] = target: T6, Adenosine receptor A3 (Rattus norvegicus) (UniProt P28647); assay: Displacement of [3H]NECA from rat adenosine receptor A3 expressed in CHO cell membranes at 0.1 uM incubated for 60 mins by radioligand competition assay relative to control; conditions: Cell membrane
T6 sequence (whole entry): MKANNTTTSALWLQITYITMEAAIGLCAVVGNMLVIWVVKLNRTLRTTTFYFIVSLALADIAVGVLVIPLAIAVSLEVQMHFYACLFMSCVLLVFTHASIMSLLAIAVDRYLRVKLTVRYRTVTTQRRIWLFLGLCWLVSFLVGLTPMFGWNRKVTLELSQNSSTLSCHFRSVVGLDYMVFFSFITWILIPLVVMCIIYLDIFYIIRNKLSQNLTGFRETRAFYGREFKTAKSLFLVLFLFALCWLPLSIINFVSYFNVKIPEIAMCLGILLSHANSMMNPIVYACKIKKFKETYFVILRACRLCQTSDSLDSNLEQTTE
How it was run: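 CHO membranes expressing rat A3, [3H]NECA 10 nM. Nonspecific binding defined by 100 µM R-PIA. Preincubated 20 min with adenosine deaminase, then 60 min at rt in 50 mM Tris-HCl pH 7.4 with 2.5% DMSO. GF/B filtration, scintillation counting.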

[13] = target: T7, Adenosine receptor A1 (Rattus norvegicus) (UniProt P25099); assay: Displacement of [3H]CCPA from adenosine receptor A1 in rat brain cortex membranes at 0.1 uM incubated for 90 mins by radioligand competition assay; conditions: Cell membrane, filed as antagonist; how it was run: as §1
T7 sequence (whole entry): T4 sequence (P25099 whole entry)

Adenosine receptor A3 [14] = target: T8, Adenosine receptor A3 (Rattus norvegicus, UniProt P28647); assay: Displacement of [3H]NECA from rat adenosine receptor A3 expressed in CHO cell membranes incubated for 60 mins by radioligand competition assay; design: species or system Cell membrane
T8 sequence (P28647 whole entry): T6 sequence (whole entry)

[15] = target: Adenosine receptor A2a (Rattus norvegicus) (UniProt P30543); assay: Displacement of [3H]MSX2 from adenosine receptor A2A in rat brain striatum membranes at 0.1 uM incubated for 30 mins by radioligand competition assay relative to control; conditions: Cell membrane
How it was run: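 A2A binding, [3H]MSX-2 1.0 nM. Membranes: rat brain striatum, or HEK293 cells expressing human A2A. Adenosine deaminase preincubation 20 min, then 30 min at rt in 50 mM Tris-HCl pH 7.4 with 2.5% DMSO. Nonspecific binding defined by 50 µM NECA. GF/B filtration, scintillation counting. Single-concentration percent inhibition, ≥3 experiments in duplicate or triplicate.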

Adenosine receptor A2b [16] = target: T9, Adenosine receptor A2b (Rattus norvegicus, UniProt P29276); assay: Displacement of [3H]PSB-603 from rat adenosine receptor A2B expressed in CHO cell membranes incubated for 75 mins by radioligand competition assay; design: species or system Cell membrane; how it was run: as §2
T9 sequence (P29276 whole entry): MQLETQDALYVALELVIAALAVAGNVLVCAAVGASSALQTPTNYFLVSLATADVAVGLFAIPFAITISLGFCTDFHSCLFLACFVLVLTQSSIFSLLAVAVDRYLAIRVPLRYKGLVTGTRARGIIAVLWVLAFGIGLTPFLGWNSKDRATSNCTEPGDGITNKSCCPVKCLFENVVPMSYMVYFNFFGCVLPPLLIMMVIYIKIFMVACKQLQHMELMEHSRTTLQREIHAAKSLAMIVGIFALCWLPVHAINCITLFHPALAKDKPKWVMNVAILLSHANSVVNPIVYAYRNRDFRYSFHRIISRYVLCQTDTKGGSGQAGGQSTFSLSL

Adenosine receptor A2a (Rattus norvegicus, UniProt P30543), sequence (P30543 whole entry): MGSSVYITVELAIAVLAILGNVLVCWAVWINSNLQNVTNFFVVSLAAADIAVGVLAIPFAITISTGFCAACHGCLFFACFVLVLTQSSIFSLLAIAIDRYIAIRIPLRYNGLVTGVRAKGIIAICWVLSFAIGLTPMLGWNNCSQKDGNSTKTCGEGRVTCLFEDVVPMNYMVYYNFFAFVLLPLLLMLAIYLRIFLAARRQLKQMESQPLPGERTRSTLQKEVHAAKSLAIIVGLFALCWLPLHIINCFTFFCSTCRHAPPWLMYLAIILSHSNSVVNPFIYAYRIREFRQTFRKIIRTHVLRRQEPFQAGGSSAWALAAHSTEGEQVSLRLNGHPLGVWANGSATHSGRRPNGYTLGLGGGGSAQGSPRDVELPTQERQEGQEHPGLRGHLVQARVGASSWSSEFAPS
Adenosine receptor A2a (Homo sapiens, UniProt P29274), sequence (P29274 whole entry): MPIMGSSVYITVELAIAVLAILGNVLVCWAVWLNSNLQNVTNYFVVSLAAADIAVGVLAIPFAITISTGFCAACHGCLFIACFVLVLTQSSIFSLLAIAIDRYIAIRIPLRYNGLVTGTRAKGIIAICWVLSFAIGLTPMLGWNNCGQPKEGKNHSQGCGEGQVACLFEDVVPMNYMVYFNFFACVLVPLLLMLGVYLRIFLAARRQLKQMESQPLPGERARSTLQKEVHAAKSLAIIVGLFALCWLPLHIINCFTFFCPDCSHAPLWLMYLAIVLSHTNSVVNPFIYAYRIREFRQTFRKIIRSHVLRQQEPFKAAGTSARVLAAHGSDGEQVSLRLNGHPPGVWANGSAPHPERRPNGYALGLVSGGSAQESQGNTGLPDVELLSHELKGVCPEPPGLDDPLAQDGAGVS
Adenosine receptor A2a (Rattus norvegicus), sequence (P30543 whole entry): as the sequence (P30543 whole entry) above

Ki (Adenosine receptor A2b [1])	Ki (Adenosine receptor A3 [2])	Ki (Adenosine receptor A1 [3])	Ki (Adenosine receptor A2a [4])	Ki (Adenosine receptor A1 [5])	IC50 (Adenosine receptor A1 [6])	Ki (Adenosine receptor A1 [7])	Ki (Adenosine receptor A1 [8])	IC50 (Adenosine receptor A1 [9])	Ki (Adenosine receptor A2a [10])	inhibition [11]	inhibition [12]	inhibition [13]	Ki (Adenosine receptor A3 [14])	inhibition [15]	Ki (Adenosine receptor A2b [16])	SMILES
> 100 nM	428 nM	24.4 nM	39.1 nM	0.939 nM	0.0981 nM	0.939 nM	0.0867 nM	0.0929 nM	1670 nM	–	–	–	–	–	–	O=C(Nc1nc(-c2ccccc2)c(C(=O)c2ccc(Cl)cc2)s1)c1ccccc1
> 100 nM	83.3 nM	> 1000 nM	> 1000 nM	> 1000 nM	–	–	–	–	> 1000 nM	12%	22%	16%	> 10000 nM	7%	–	O=C(Nc1nc(-c2ccccc2)c(-c2nc3ccccc3c(=O)n2-c2ccc(Cl)cc2)s1)c1ccccc1
> 100 nM	> 1000 nM	32.3 nM	> 1000 nM	1.01 nM	–	–	–	–	> 1000 nM	–	–	–	> 10000 nM	12%	> 100 nM	COc1ccc(C(=O)Nc2nc(-c3ccccc3)c(C(=O)c3ccc(Cl)cc3)s2)cc1

Reference: ChEMBL document CHEMBL4680130, “Substituted 4-phenylthiazoles: Development of potent and selective A, A and dual A/A adenosine receptor antagonists” (Eur J Med Chem, 2020)
